Non-standard residues stand in square brackets, D forms with d. Residues, ends and D or L forms follow the SMILES beside them. *: point of attachment. Phe(4-guanidino) = N=C(N)Nc1ccc(C[C@H](N)C(=O)O)cc1; Phe(3-CN) = N#Cc1cccc(C[C@H](N)C(=O)O)c1; Phe(4-NH2) = Nc1ccc(C[C@H](N)C(=O)O)cc1; Hydrocinnamoyl = O=C(CCc1ccccc1)*; 3Pal = N[C@@H](Cc1cccnc1)C(=O)O; Phg = N[C@H](C(=O)O)c1ccccc1; Bz = O=C(c1ccccc1)*
Tests used:
[1] = Permeability of the compound at 200 uM incubated for 5 hrs by PAMPA; type: physicochemical
In short: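 PAMPA in PBS: donor wells held 200 μM compound (triplicate) against PBS acceptor, 5 h at room temperature. Donor and acceptor concentrations were quantified by RP-18 HPLC-UV against calibration curves (10–200 μM). Pe and membrane retention were calculated by a literature method. Amiloride, caffeine, famotidine, furosemide and phenytoin served as references.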

Trypsin = Trypsin (Homo sapiens, UniProt P07477+P07478+P35030); experiment: Inhibition of trypsin (unknown origin) at 50 uM preincubated with protein for 15 mins followed by boc-Val-Pro-Arg-AMC substrate addition measured by continuous fluorometric analysis; type: protein assay
In short: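 Trypsin (1 nM) was preincubated 15 min with inhibitor (50 μM final) in 50 mM Tris-HCl pH 7.5, 150 mM NaCl, 0.05% Tween 20. boc-Val-Pro-Arg-AMC (50 μM final) was added. Continuous fluorescence at ex 355/em 460 nm; rate compared with an uninhibited control. Triplicate.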

[2] = molecular target: Genome polyprotein (West Nile virus) (UniProt P06935); experiment: Inhibition of West Nile virus NS2B-NS3 protease at 50 uM preincubated with protein for 15 mins followed by Abz-Gly-Leu-Lys-Arg-Gly-Gly-3-(NO2)-Tyr substrate addition measured by continuous fluorometric analysis
Chain of Genome polyprotein (West Nile virus) (P06935 whole entry): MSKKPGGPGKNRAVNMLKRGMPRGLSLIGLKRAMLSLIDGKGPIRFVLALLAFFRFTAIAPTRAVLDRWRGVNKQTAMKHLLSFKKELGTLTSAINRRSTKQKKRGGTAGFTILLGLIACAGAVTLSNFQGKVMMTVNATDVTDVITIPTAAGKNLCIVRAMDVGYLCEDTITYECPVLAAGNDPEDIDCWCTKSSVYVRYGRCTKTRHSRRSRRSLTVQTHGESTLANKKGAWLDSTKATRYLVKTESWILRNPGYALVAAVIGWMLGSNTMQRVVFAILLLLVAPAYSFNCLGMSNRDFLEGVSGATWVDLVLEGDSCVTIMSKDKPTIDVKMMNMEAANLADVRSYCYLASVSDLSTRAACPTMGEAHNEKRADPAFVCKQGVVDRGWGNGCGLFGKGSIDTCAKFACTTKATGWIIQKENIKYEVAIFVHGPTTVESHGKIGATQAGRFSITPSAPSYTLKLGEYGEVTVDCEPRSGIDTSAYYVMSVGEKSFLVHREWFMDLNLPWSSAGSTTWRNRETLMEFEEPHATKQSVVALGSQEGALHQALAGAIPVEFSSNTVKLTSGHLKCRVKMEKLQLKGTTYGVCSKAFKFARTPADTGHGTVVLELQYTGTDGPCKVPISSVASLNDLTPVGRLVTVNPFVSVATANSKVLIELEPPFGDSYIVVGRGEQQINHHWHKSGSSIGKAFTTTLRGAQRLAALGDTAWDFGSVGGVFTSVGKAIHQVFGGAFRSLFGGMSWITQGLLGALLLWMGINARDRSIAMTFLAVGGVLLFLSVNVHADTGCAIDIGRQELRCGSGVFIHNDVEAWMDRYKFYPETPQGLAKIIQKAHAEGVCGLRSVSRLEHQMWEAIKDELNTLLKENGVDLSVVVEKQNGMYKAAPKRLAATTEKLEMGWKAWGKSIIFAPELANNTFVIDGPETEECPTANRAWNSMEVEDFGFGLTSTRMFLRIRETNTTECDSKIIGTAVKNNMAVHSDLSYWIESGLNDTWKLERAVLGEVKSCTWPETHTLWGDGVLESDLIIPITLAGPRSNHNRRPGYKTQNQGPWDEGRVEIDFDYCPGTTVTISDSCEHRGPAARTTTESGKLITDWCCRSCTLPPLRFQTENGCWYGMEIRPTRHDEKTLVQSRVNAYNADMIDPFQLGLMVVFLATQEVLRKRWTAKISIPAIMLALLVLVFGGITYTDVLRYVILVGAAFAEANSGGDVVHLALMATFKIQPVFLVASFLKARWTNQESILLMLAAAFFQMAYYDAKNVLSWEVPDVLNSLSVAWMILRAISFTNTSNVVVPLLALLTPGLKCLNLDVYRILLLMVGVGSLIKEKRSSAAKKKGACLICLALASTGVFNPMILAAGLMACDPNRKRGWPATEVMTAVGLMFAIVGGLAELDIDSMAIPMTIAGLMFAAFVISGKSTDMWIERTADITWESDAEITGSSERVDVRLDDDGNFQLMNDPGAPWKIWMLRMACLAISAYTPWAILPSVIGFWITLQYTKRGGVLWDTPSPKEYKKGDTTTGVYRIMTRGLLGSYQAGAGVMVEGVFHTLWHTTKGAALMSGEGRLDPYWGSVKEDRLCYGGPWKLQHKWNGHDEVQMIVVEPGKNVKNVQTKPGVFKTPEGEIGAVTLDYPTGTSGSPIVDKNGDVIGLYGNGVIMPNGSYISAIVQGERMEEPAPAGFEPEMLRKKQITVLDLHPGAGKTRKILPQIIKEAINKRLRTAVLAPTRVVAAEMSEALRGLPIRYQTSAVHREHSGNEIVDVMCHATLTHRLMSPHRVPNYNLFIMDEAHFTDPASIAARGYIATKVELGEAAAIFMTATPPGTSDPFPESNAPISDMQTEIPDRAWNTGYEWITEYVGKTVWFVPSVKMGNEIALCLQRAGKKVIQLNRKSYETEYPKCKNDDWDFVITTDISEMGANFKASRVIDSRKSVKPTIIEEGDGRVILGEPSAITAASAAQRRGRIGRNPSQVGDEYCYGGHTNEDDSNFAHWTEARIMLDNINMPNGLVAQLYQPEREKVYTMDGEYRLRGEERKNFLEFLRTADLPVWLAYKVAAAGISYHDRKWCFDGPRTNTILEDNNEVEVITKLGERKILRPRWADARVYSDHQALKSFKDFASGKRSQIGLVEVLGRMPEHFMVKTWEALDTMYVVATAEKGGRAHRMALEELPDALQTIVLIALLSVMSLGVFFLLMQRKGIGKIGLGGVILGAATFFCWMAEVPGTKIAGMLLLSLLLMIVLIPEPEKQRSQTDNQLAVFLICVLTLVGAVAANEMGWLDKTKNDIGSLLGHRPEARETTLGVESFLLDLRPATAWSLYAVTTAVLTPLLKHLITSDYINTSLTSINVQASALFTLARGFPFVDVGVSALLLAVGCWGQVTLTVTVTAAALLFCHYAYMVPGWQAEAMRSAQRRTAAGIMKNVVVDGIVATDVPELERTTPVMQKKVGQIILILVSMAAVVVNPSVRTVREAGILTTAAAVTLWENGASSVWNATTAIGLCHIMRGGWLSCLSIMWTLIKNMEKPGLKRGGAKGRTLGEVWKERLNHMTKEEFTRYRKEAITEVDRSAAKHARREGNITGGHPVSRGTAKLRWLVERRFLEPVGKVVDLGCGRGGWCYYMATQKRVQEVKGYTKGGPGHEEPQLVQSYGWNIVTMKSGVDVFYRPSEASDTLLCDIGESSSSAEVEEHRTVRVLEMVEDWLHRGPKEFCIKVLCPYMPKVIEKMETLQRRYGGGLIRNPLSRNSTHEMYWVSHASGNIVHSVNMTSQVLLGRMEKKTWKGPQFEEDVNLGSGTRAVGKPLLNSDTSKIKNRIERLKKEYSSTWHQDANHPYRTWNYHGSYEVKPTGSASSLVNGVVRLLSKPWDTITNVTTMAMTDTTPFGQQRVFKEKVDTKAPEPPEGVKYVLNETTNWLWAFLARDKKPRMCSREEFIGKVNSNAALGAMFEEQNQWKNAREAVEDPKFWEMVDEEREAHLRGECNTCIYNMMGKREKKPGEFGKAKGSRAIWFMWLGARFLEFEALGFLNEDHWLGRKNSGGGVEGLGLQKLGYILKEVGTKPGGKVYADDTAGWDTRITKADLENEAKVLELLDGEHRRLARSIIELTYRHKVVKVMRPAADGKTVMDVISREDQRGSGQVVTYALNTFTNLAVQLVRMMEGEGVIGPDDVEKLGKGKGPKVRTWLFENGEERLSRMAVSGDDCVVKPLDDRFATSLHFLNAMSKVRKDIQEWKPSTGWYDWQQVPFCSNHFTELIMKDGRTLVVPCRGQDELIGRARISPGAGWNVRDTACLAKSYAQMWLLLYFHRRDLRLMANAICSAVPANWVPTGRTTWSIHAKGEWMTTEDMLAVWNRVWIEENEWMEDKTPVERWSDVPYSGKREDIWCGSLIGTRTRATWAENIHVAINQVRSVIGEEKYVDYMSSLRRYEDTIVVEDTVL
In short: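 WNV NS2B-NS3pro (150 nM) was preincubated 15 min with inhibitor (50 μM final) in 50 mM Tris-HCl pH 9.0, 10% ethylene glycol, 0.0016% Brij 58. Abz-Gly-Leu-Lys-Arg-Gly-Gly-3-(NO2)-Tyr (50 μM; Km 212 μM) started the reaction. Continuous read at ex 320/em 405 nm for 15 min against an uninhibited control. Triplicate.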

[3] = Inhibition of Dengue virus (serotype 2) NS2B-NS3 protease preincubated with protein for 15 mins followed by Abz-Nle-Lys-Arg-Arg-Ser-3-(NO2)Tyr substrate addition measured by continuous fluorometric analysis; design: species or system dengue virus type 2
In short: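 DENV2 protease (100 nM) in Tris-HCl pH 9.0/ethylene glycol/Brij 58 buffer, preincubated 15 min with inhibitor, then 50 μM FRET substrate added. Read at ex 320/em 405 nm over 15 min. Done for compounds with ≥70% inhibition, using series of 0–2.5, 0–6 or 0–30 μM, in triplicate, with nonlinear fitting. Ki came from substrate at 50–200 μM via Cheng–Prusoff.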

dengue virus type 2 [4] = experiment: Inhibition of Dengue virus (serotype 2) NS2B-NS3 protease at 50 uM preincubated with protein for 15 mins followed by Abz-Nle-Lys-Arg-Arg-Ser-3-(NO2)Tyr substrate addition measured by continuous fluorometric analysis
In short: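 Continuous FRET assay in 50 mM Tris-HCl pH 9.0, 10% ethylene glycol, 0.0016% Brij 58. DENV2 protease (100 nM) was preincubated 15 min with inhibitor (50 μM final), then Abz-Nle-Lys-Arg-Arg-Ser-3-(NO2)Tyr (50 μM final; Km 105 μM) was added. Read at ex 320/em 405 nm as slope over 15 min, relative to an uninhibited control. Triplicate.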

Prothrombin = Prothrombin (Homo sapiens, UniProt P00734); experiment: Inhibition of human thrombin at 25 uM preincubated with protein for 15 mins followed by boc-Val-Pro-Arg-AMC substrate addition measured after 10 mins by continuous fluorometric analysis
[5] = Cytotoxicity against human HuH7 cells at 50 uM incubated for 48 hrs measured by Cell-Titer Glo Luminescent viability Assay; type: cell-based; details: huh-7, 48 h
dengue virus type 2 [6] = experiment: Antiviral activity against wild type Dengue virus (serotype 2) infected in human Huh-7 cells assessed as inhibition of viral replication at 50 uM incubated for 48 hrs measured by Cell-Titer Glo Luminescent viability assay; type: functional; details: Huh-7, 48 h
[7] = Half life in Sprague-Dawley rat liver microsomes at 100 uM incubated for 30 mins by HPLC analysis; type: ADME
In short: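 Pooled male Sprague-Dawley rat liver microsomes (0.2 mg/mL protein) with NADPH (5 mM) in DPBS, preincubated 15 min at 37 °C. Compound (100 μM) was then incubated 30 min at 37 °C. Aliquots at 0, 2, 5, 10, 20 and 30 min were quenched with acetonitrile, iced, and centrifuged. Parent remaining was measured by RP-HPLC-UV peak area versus reference. Testosterone served as activity control.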

Genome polyprotein = Genome polyprotein (West Nile virus, UniProt P06935); experiment: Inhibition of West Nile virus NS2B-NS3 protease preincubated with protein for 15 mins followed by Abz-Gly-Leu-Lys-Arg-Gly-Gly-3-(NO2)-Tyr substrate addition measured by continuous fluorometric analysis
Chain of Genome polyprotein (P06935 1371-1501 limits assumed): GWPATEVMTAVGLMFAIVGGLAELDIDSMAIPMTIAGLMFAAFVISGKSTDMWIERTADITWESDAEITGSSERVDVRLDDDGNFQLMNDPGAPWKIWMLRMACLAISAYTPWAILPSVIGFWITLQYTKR
Chain of Genome polyprotein (P06935 1502-2120 limits assumed): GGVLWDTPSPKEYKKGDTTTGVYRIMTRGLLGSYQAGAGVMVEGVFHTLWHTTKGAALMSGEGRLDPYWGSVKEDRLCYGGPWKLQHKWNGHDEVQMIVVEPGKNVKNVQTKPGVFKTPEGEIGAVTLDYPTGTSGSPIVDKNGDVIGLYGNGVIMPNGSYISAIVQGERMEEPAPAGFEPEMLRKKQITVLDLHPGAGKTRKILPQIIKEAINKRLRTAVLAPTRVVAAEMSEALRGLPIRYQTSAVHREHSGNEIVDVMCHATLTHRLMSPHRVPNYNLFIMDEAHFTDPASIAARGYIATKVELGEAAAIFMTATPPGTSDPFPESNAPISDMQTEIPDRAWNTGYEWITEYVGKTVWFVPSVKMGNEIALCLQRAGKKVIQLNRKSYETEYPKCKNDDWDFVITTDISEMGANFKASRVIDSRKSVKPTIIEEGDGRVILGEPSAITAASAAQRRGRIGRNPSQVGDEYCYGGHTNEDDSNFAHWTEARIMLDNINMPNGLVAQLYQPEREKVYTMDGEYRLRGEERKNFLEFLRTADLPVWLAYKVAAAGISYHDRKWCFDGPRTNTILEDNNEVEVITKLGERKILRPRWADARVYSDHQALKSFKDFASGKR
In short: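 WNV protease (150 nM), 15-min preincubation with inhibitor in pH 9.0 Tris buffer, then 50 μM FRET substrate. Read at ex 320/em 405 nm. Done for compounds with ≥90% single-point inhibition, using graded inhibitor concentrations in triplicate, with the curve fitted.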

SMILES	permeability [1]	inhibition (Trypsin) [%]	inhibition [2] [%]	IC50 [3] [nM]	inhibition (dengue virus type 2 [4]) [%]	inhibition (Prothrombin) [%]	Activity [5]	Ki [3] [nM]	inhibition at 50 µM (dengue virus type 2 [6]) [%]	half-life at 100 µM [7] [min]	IC50 (Genome polyprotein) [nM]
N=C(N)Nc1ccc(C[C@H](NC(=O)c2ccccc2)C(=O)N[C@@H](CCCCN)C(=O)N[C@H](C(N)=O)c2ccccc2)cc1 (Bz-[Phe(4-guanidino)]-Lys-[Phg]-NH2)	impermeable	16.2	64.7	580	99.9	7.6					
N=C(N)c1ccc(C[C@H](NC(=O)c2ccccc2)C(=O)N[C@@H](CCCCN)C(=O)N[C@H](C(N)=O)c2ccccc2)cc1	impermeable	17.4	59.1	440	100	18	Non-toxic	232	32.4		
N#Cc1cccc(C[C@H](NC(=O)c2ccccc2)C(=O)N[C@@H](CCCCN)C(=O)N[C@H](C(N)=O)c2ccccc2)c1 (Bz-[Phe(3-CN)]-Lys-[Phg]-NH2)		0	15.6		29.6	4					
N=C(N)c1cccc(C[C@H](NC(=O)c2ccc(C(F)(F)F)cc2)C(=O)N[C@@H](CCCCN)C(=O)N[C@H](C(N)=O)c2ccccc2)c1	impermeable	27.1	76.1	5810	95.8	66.6					
CC(=N)Nc1ccc(C[C@H](NC(=O)c2ccccc2)C(=O)N[C@@H](CCCCN)C(=O)N[C@H](C(N)=O)c2ccccc2)cc1	impermeable	0	34.2	12700	76.6	7.7					
N=C(N)NCCC[C@H](NC(=O)c1ccccc1)C(=O)N[C@@H](CCCCN)C(=O)N[C@H](C(N)=O)c1ccccc1 (Bz-Arg-Lys-[Phg]-NH2)		0.5					Non-toxic		40.3		
NCCCC[C@H](NC(=O)[C@H](Cc1cccnc1)NC(=O)c1ccccc1)C(=O)N[C@H](C(N)=O)c1ccccc1 (Bz-[3Pal]-Lys-[Phg]-NH2)		3.4	23.8		17.5	1.8					
N=C(N)NCCC[C@H](NC(=O)CCc1ccccc1)C(=O)N[C@@H](CCCCN)C(=O)N[C@H](C(N)=O)c1ccccc1 (Hydrocinnamoyl-Arg-Lys-[Phg]-NH2)		2.3	45.3	2700	95.9	2.5					
N=C(N)c1ccc(C[C@H](NC(=O)CCc2ccccc2)C(=O)N[C@@H](CCCCN)C(=O)N[C@H](C(N)=O)c2ccccc2)cc1	impermeable	4.4	67.7	260	101	24.7	Non-toxic	160	58.8	22	
NCCCC[C@H](NC(=O)[C@H](Cc1ccc(N)cc1)NC(=O)c1ccccc1)C(=O)N[C@H](C(N)=O)c1ccccc1 (Bz-[Phe(4-NH2)]-Lys-[Phg]-NH2)		0	23.8		21.1	2.3					
C[C@]12CC[C@H]3[C@@H](CCC4=CC(=O)CC[C@@]43C)[C@@H]1CC[C@@H]2O [TESTOSTERONE]										63	
CC(=O)Nc1ccc(C[C@H](NC(=O)c2ccccc2)C(=O)N[C@@H](CCCCN)C(=O)N[C@H](C(N)=O)c2ccccc2)cc1 (Bz-[Phe(4-NH2)](Ac)-Lys-[Phg]-NH2)	impermeable	0	93.7		34.8	7.4					3850

Reference: ChEMBL document CHEMBL3627637, “Phenylalanine and Phenylglycine Analogues as Arginine Mimetics in Dengue Protease Inhibitors” (J Med Chem, 2015)
